Source: PubChem BioAssay (several laboratories)
AHR activator – AHR activators, primary screen, cell-based, luminescence, luciferase reporter, human; activation, % at 5 µM; AHR-responsive luciferase reporter cells; 320,000 compounds, 2.5% hits; Aryl hydrocarbon receptor (Homo sapiens), P35869; AID 2796, 2010; in the data active = activation above about 47%;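 also: 0% = vehicle wells and 100% = reference agonist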
Arrestin-AP2 inh – inhibitors of beta-arrestin/AP2 binding, primary screen, biochemical, GPCR trafficking, flow cytometry | beta-arrestin 1 C-terminal peptide binding to AP2 beta2-adaptin appendage (human) | FITC-arrestin peptide / GST-AP2 beads; AP2 beta2 appendage carries R879A mutation | inhibition, % at 10 µM | 340,000 compounds, 0.31% hits;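 active = inhibition above a set limit, near 3 SD of compounds lacking own fluorescence, cut at about 54% in these data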;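 also: plate controls were DMSO wells for no effect and 5 µM unlabelled arrestin peptide for full effect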
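System: GST-AP2 R879A glutathione beads; medium: PBS, Tween 20 0.05%, BSA 0.1%; reagent: fluorescein-tagged arrestin peptide at 50 nM final; schedule: pre-incubation 12 min, peptide binding 1 h, room temperature; detection: flow cytometry, FL1 (488/535 nm); read-out: inhibition as reduced fluorescein signal on beads, percent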
UCH37 DUB inh – inhibitors of human UCH37 deubiquitinase, primary screen, biochemical, Ub-AMC cleavage, fluorescence; inhibition, % (test concentration not listed); AID 588478, 2011; 330,000 compounds, 0.33% hits; Ubiquitin carboxyl-terminal hydrolase isozyme L5 (Homo sapiens), Q9Y5K5; purified proteasome/UCH37;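 active = mean inhibition over replicate wells above about 20%, limit read from the data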;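 also: 0% = compound-free wells with enzyme and 100% = wells lacking proteasome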
Target sequence (Q9Y5K5 whole entry, looked up): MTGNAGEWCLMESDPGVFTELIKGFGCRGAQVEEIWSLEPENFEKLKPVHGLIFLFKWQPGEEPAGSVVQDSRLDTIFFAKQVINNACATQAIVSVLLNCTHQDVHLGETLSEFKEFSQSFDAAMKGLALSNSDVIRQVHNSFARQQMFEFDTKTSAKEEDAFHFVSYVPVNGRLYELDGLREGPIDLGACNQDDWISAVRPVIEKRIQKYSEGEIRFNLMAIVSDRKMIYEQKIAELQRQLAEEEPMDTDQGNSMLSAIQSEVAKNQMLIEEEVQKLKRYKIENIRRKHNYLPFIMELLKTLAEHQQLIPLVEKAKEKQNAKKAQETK
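Signal – fluorescence, ex 355 nm, em 460 nm · System – Proteasome-bound UCH37 · Input – 0.15 nM proteasome as dispensed · Timing – 30 min preincubation with enzyme, 25 min cleavage at room temperature · Read-out basis – percent inhibition of cleavage signal versus uninhibited and no-proteasome wells · Medium – Tris-HCl pH 7.4 with ATP-MgCl2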
PolyA inhibitor – polyadenylation inhibitors in yeast reporter cells, primary screen, luminescence, S. cerevisiae. activity score, % at 12 µM. 300,000 compounds, 0.02% hits. S. cerevisiae SKY197-pL101 polyadenylation reporter, beta-gal luminescence; efflux-impaired pdr1/pdr3 knockout yeast; score 100 = 6 SD above DMSO. AID 1875, 2009;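 active = lowest replicate activity score at least 50, where 100 means six control SD above control mean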;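 also: yeast exposed to compound for 9 h at 30 °C; higher score means more reporter readthrough which indicates perturbed polyadenylation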
A3G deaminase – APOBEC3G DNA deaminase inhibitors, primary screen, biochemical, fluorescence, single-stranded DNA substrate, uHTS | inhibition, % at 20 µM | 330,000 compounds, 0.28% hits | DNA dC->dU-editing enzyme APOBEC-3G (Homo sapiens), Q9HC16 | recombinant A3G, ssDNA deamination FAM/TAMRA fluorescence;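 active = inhibition of at least 40% at 20 µM, with no more than 30% in the related APOBEC3A deaminase screen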;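 also: plate controls were DMSO wells with A3G for no effect and wells lacking A3G enzyme for full effect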
APOBEC3A inh – APOBEC3A ssDNA deaminase inhibitors, primary screen, selectivity assay for APOBEC3G inhibitor project, biochemical, FAM/TAMRA oligo cleavage fluorescence; DNA dC->dU-editing enzyme APOBEC-3A (Homo sapiens), P31941; inhibition, % at 20 µM; 330,000 compounds, 0.41% hits; recombinant A3A, FAM/TAMRA ssDNA deamination fluorescence;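 active = at least 40% inhibition at 20 µM here, with at most 30% in a related deaminase screen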;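 also: plate controls were A3A with DMSO for no effect and wells lacking A3A enzyme for full effect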
Target sequence (P31941 whole entry, looked up): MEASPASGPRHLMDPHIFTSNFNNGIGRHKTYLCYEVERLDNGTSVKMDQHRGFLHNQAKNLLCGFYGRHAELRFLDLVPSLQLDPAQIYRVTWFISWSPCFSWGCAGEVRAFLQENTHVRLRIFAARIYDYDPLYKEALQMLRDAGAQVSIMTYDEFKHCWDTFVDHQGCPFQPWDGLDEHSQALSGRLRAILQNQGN
UCH37 reconfirm – retest of human UCH37 deubiquitinase inhibitors, confirmation, biochemical, Ub-AMC cleavage rate, fluorescence | 480 compounds, 27% hits | shares compounds with UCH37 DUB inh | Proteasome-bound UCH37 | inhibition, % at 20 µM;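 active = average inhibition over replicates above about 50%, so the earlier screening hit is confirmed, limit read from the data; inactive = the rest, counted as false positives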;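 also: based on cleavage rate fitted by regression over a 30 min kinetic read; 0% = proteasome plus Ub-AMC and 100% = Ub-AMC without proteasome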
An asterisk follows results filed as active; . = no result given; ! = not active in a repeat. Only some compounds are listed: those with a hit (about 3.4% of all), similar ones and a draw of the others.

SMILES | AHR activator | Arrestin-AP2 inh | UCH37 DUB inh | PolyA inhibitor | A3G deaminase | APOBEC3A inh | UCH37 reconfirm
COc1cccc(CNC(=O)C2CCCN(c3cnccn3)C2)c1 (stereo unspecified) | 25 | 2 | -8 | 16 | 7 | 1 | .
O=C(C=NO)Nc1ccccc1C(=O)O | . | . | 3 | . | . | . | .
Cc1cc(C)nc(SCC(=O)NNC(=O)c2cccs2)n1 | 1 | 13 | 2 | 16 | -8 | -3 | .
O=C(O)c1ccc(NN=C/C=C/c2ccc([N+](=O)[O-])o2)cc1 | . | . | 30* | . | . | . | 37
O=C(O)c1ccccc1NS(=O)(=O)c1ccc(NN=Cc2cccc(O)c2O)c([N+](=O)[O-])c1 | . | . | 32* | . | . | . | 40
CC1Cc2ccccc2N1C(=O)COC(=O)c1ccc([N+](=O)[O-])o1 (stereo unspecified) | 2 | 4 | 26* | . | -3 | 1 | 31
CS(=O)(=O)c1ccc(S(=O)CC(=O)OCc2ccccc2)c([N+](=O)[O-])c1 (stereo unspecified) | . | -7 | 44* | -13 | . | . | 22
CCOC(=O)C1=C(COC(=O)c2ccc([N+](=O)[O-])s2)NC(=O)NC1C (stereo unspecified) | 0 | 15 | 83* | . | -7 | -4 | 27
Cc1ccc(NC2=CC(=O)C(=O)c3ccccc32)cc1 | 2 | 6 | 46* | -22 | -10 | -1 | 55*
COc1cc(C=NNc2cccc(C)c2)cc(Br)c1O | . | . | -7 | . | . | . | .
Cc1ccc(C(C(=O)NC2CCCC2)N(Cc2ccc3c(c2)OCO3)C(=O)Cc2cccs2)cc1 (stereo unspecified) | -2 | -4 | 36* | -7 | 1 | 1 | -13
Cc1cc(C=NNC(=O)C(=O)NCc2ccccn2)c(C)n1-c1ccccc1 | . | . | 8 | . | . | . | .
Cc1ccc(N2C(=O)[C@@H]3[C@H](C2=O)C2c4ccccc4C=CN2[C@@H]3C(=O)c2ccco2)cc1 (stereo partly specified) | . | 9 | 4 | . | . | . | .
Cc1ccc(Cl)cc1NC1=C/C(=N\S(=O)(=O)c2cccs2)c2ccccc2C1=O | 24 | 3 | 43* | -11 | -4 | 3 | 31
COc1ccc(CNC(=O)CC(C)=NNC(=O)COc2ccc(Br)cc2)cc1 | . | . | 5 | . | . | . | .
O=C(Nc1cccc(C(F)(F)F)c1)c1cccnc1N1CCOCC1 | 2 | -2 | 4 | 17 | 0 | 1 | .
Cc1cccc(C(=O)N2CCCCCC2)c1 | 3 | 21 | 28 | -8 | -8 | -5 | 42
CC(=O)c1ccc(NC2=C(N3CCOCC3)C(=O)c3ccccc3C2=O)cc1 | 7 | -5 | 32* | -3 | 14 | -2 | 51*
CC(=O)NNc1nc(-c2ccc(NC(C)=O)cc2)cs1 | -1 | 27 | 37* | 27 | -6 | -1 | -22
O=C1Cc2ccccc2C(=O)N1CCc1ccccc1 | 73* | 6 | 62* | -16 | -1 | 1 | 10
COc1ccc(-c2nsc3c(N4CCN(C(=O)c5ccco5)CC4)ncnc23)cc1 | 16 | -2 | -36 | -9 | 0 | 1 | .
O=C(NC1CC1)c1cc2ccccc2o1 | 0 | 30 | 0 | 4 | -4 | 1 | .
c1ccc(C[C@H]2CNCCN2CCCCC2CCCCC2)cc1 | 3 | 24 | 36* | 2 | -2 | 1 | 4
Cc1cccc(C2NC(=O)c3ccccc3N2)c1 (stereo unspecified) | . | -28 | . | . | . | . | .
COC(=O)c1ccc(NC(=O)c2cnc3scc(C)n3c2=O)cc1 | -2 | . | -13 | -1 | 4 | 0 | .
SMILES | AHR activator | Arrestin-AP2 inh | UCH37 DUB inh | PolyA inhibitor | A3G deaminase | APOBEC3A inh | UCH37 reconfirm
O=C(NN=Cc1ccc(OC(=O)c2cccc(F)c2)cc1)c1cccnc1 | . | . | 5 | . | . | . | .
O=C(NN=Cc1ccc(OC(=O)c2ccc(Br)cc2)cc1)c1ccncc1 | . | . | 4 | . | . | . | .
O=C(COC(=O)c1ccccc1)NCc1ccco1 | 3 | -6 | 2 | 13 | 10 | 30 | .
Cc1[nH]c2ccccc2c1C(=O)CCl | . | 16 | 4 | -9 | . | . | .
O=C1/C(=N\S(=O)(=O)c2cccs2)C([n+]2ccccc2)=C([O-])c2ccccc21 | -2 | -4 | 51* | -7 | 1 | 7 | 40
O=C(NCCC1=CCCCC1)C1COc2ccccc2O1 (stereo unspecified) | 2 | 8 | 47* | . | -3 | 0 | 67*
Cc1nc(N=Cc2ccc(N(C)C)cc2)sc1C | . | . | 2 | . | . | . | .
CCCCCCCCCCCCCCCC[n+]1cccc(C(=O)N(CC)CC)c1 | 0 | -5 | 58*! | -62 | -10 | 0 | 66*
CCOC(=O)C1CCCc2c1[nH]c1c(C(N)=O)cccc21 (stereo unspecified) | 11 | -4 | 53* | -2 | -8 | -6 | -13
COc1cc(OC)c(OC)cc1/C=C1\Oc2cc(OCC(=O)N3Cc4ccccc4C[C@H]3C(=O)O)ccc2C1=O | 0 | 3 | 27* | -5 | -30 | -25 | 18
CSc1nc(Oc2ccccc2)c2sccc2n1 | 0 | -4 | -3 | 3 | -3 | -8 | .
O=C(NCCC1=CCCCC1)c1ccc(Br)o1 | 3 | -6 | 83* | 24 | 1 | 1 | 91*
Cn1c(N)c(C(=O)COC(=O)c2ccc(Cl)nc2)c(=O)n(C)c1=O | 1 | -4 | 1 | 5 | -5 | 4 | .
CCOc1cc(C(c2c(C)[nH][nH]c2=O)c2c(C)[nH][nH]c2=O)ccc1O | 0 | -8 | 58* | -21 | -1 | 3 | 40
O=C(NN=C1CCS(=O)(=O)c2ccc(F)cc21)c1ccc([N+](=O)[O-])cc1 | . | . | 4 | . | . | . | .
Cc1ccccc1NS(=O)(=O)c1cc(C(=O)NCCC2=CCCCC2)ccc1C | 0 | 0 | 40* | 5 | 4 | -5 | 41
